FLuc act counter = FLuc activators, initial screening, artefact control for FLuc-dependent activation tests, biochemical, ATPlite luminescence; Luciferin 4-monooxygenase (Photinus pyralis), P08659; ATPlite luciferase biochemical, 10 min; 0 = ATP-free wells, 1 = DMSO control; activation factor at 10 µM; 200,000 tested, under 10 active; AID 1027, 2008;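 active means luciferase activation factor, scaled between plate controls, of at least 2 with compound at 10 µM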
Target sequence (P08659 whole entry, looked up): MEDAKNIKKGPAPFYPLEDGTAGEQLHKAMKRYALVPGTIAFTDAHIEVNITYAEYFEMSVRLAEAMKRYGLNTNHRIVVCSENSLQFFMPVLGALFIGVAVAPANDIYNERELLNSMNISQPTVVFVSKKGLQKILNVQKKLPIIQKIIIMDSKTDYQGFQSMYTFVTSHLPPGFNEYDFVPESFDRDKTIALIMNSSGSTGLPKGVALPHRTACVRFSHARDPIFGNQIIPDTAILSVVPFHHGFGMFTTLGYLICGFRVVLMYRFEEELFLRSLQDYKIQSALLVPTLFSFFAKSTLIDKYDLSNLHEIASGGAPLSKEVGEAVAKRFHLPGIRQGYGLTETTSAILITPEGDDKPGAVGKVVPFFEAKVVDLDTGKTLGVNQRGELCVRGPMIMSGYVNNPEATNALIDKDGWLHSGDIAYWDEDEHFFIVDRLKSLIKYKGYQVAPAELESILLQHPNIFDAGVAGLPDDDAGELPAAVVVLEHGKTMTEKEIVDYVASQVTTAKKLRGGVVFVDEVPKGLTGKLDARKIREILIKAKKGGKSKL
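assay system = Luciferase/luciferin detection reagent, cell-free biochemical luciferase assay | also added = ATP substrate | times = 10 min post-reagent at room temperature | measured by = luminescence from luciferase reaction | measure = luciferase activation, seen as luminescence increase over controls | benchmarks = low control with PBS replacing ATP, high control enzyme plus ATP without compound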
STAT1 act = STAT1 signaling activators, primary screen, cell-based, HTS, luciferase reporter; NIH 3T3 STAT1-luciferase reporter, IFN-gamma, luminescence; 100% = IFN-gamma alone, no compound; activation (% of control), % at 5.5 µM; hit rate 2.6% among 200,000; AID 932, 2007;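 active means activation above the screen-wide mean activation plus 3 SD, cut at about 130% in these data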;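 further: raw ratio to IFN-gamma control signal so 100% means no change and 0% no light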
APP 5'UTR act = activators of APP 5'UTR luciferase reporter, primary screen, SH-SY5Y cells. AID 1276, 2008. hit rate 1% among 190,000. activation, % at 2 µM. SH-SY5Y APP 5'UTR luciferase reporter, luminescence; zero percent = DMSO vehicle wells;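 active means activation above a set limit, based on mean plus 3 SD of controls, cut at about 140% in these data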
NF-kB neuron act = activators of NF-kB expression in neurons, primary screen, cell-based, HTS; human neuronal cells, NF-kB reporter expression; stronger effect = higher value; fold change at 12.5 µM; hit rate 1.6% among 190,000; AID 1239, 2008; in the data active means fold change above about 3.3
Pf gametocyte = late stage P. falciparum gametocyte viability inhibitors, primary screen, ATP luminescence, HTS; AID 743093, 2013; inhibition, % at 10.9 µM; hit rate 0.065% among 150,000; P. falciparum stage V gametocytes, 24 h;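 active means inhibition above the mean plus 3 SD of compounds within the control limits, set per campaign, cut at about 38% in these data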;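 further: 0% = DMSO wells and 100% = medium only without gametocytes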
FLuc inhib CS = firefly luciferase enzyme inhibitors, primary screen, artefact control for luciferase-based inhibitor screens, biochemical, luminescence, ATPLite; AID 1006, 2008; hit rate 1.5% among 200,000; inhibition, % at 10 µM; 10 min;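 active means inhibition above about 50% when tested at 10 µM, limit read from the data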
An asterisk follows results filed as active. Rows were chosen to be rich in hits. Some 3.5% of all compounds tested hit in one or more screens of this group.

How did Cc1ccc(-c2cc[n+](Cc3ccccc3)cc2)cc1 do in these assays?
FLuc act counter: 1; STAT1 act: 77; APP 5'UTR act: 4; NF-kB neuron act: 1.1; Pf gametocyte: 31; FLuc inhib CS: -3

How did CCSc1nncn1/N=C/c1ccc(OC)c(OC)c1 do in these assays?
FLuc act counter: 1; STAT1 act: 102; APP 5'UTR act: 19; NF-kB neuron act: 1.5; Pf gametocyte: 5; FLuc inhib CS: -4

Results for O=C(CCc1ccccc1)Nc1ccc2c(c1)OCCO2 ?
FLuc act counter: 0.7; STAT1 act: 145*; APP 5'UTR act: 132; NF-kB neuron act: 4.5*; Pf gametocyte: 11; FLuc inhib CS: 34

How did CCOc1ccc(C(=O)COC(=O)CC)cc1 do in these assays?
FLuc act counter: 0.4; STAT1 act: 104; APP 5'UTR act: 11; NF-kB neuron act: 1.2; FLuc inhib CS: 56*

How did Clc1ccc(Cn2ncc3c(N4CCCCC4)ncnc32)cc1 do in these assays?
FLuc act counter: 1.1; STAT1 act: 97; APP 5'UTR act: 17; NF-kB neuron act: 0.51; Pf gametocyte: 4; FLuc inhib CS: -6

Results for O=C(N/N=C/c1cccnc1)c1[nH]ncc1Br ?
FLuc act counter: 0.7; STAT1 act: 107; APP 5'UTR act: 27; NF-kB neuron act: 1.2; Pf gametocyte: 2; FLuc inhib CS: 26

How did c1ccn2cc(CSC3=NCCS3)nc2c1 do in these assays?
FLuc act counter: 1; STAT1 act: 130*; APP 5'UTR act: 51; NF-kB neuron act: 1.9; FLuc inhib CS: 2

How did Cc1ccc(S(=O)(=O)N2CCCN(C(=O)OC(C)(C)C)CC2)cc1 do in these assays?
Pf gametocyte: 2

Results for COC(=O)c1cnn(-c2nc(OC)cc(OC)n2)c1C ?
FLuc act counter: 1.1; STAT1 act: 97; APP 5'UTR act: 4; NF-kB neuron act: 1.3; Pf gametocyte: -4; FLuc inhib CS: -5

Results for CCc1cccc(C)c1NC(=O)C1CCCN(S(C)(=O)=O)C1 (centres undefined) ?
Pf gametocyte: 1

What do the screens show for `Cc1cnc(NC(=O)CSc2nnc(-c3ccccc3)o2)s1`?
FLuc act counter: 1; STAT1 act: 129*; APP 5'UTR act: 113; NF-kB neuron act: 2.5; Pf gametocyte: 2; FLuc inhib CS: -2

Results for COc1cc(/C=C/c2ccc3cccc([N+](=O)[O-])c3n2)ccc1OCC(=O)O ?
FLuc act counter: 0.4; STAT1 act: 102; APP 5'UTR act: 19; NF-kB neuron act: 0.96; Pf gametocyte: 11; FLuc inhib CS: 58*

What do the screens show for `C/C(=N\NC(=O)c1ccc(CN2CCc3ccccc3C2)cc1)c1ccccc1O`?
FLuc act counter: 1.1; STAT1 act: 108; APP 5'UTR act: -14; NF-kB neuron act: 1; Pf gametocyte: -9; FLuc inhib CS: -7

What do the screens show for `O=C(O)c1cccnc1Nc1ccc(Cl)cc1`?
FLuc act counter: 1; STAT1 act: 143*; APP 5'UTR act: 11; NF-kB neuron act: 2.8; FLuc inhib CS: -2

How did C/C(=N\Nc1ncc(Cl)cc1Cl)c1ccc2c(c1)OCO2 do in these assays?
FLuc act counter: 1; STAT1 act: 119; APP 5'UTR act: 7; NF-kB neuron act: 1.4; Pf gametocyte: -4; FLuc inhib CS: 2

How did Cc1cc(C)n2cc(CSc3ccc(Cl)cc3)nc2n1 do in these assays?
Pf gametocyte: -4

What do the screens show for `COc1cccc2cc(C(=O)c3ccccc3)oc12`?
FLuc act counter: 0.6; STAT1 act: 137*; APP 5'UTR act: 119; NF-kB neuron act: 2.5; Pf gametocyte: -7; FLuc inhib CS: 42

Results for Brc1ccc(-c2noc(COc3ccc4c(c3)CCC4)n2)o1 ?
FLuc act counter: 1; STAT1 act: 96; APP 5'UTR act: 4; NF-kB neuron act: 1.2; FLuc inhib CS: -1

Results for O=C(Nc1cccc(-c2nc3ccccc3s2)c1)c1ccc2c(c1)OCO2 ?
FLuc act counter: 1; STAT1 act: 94; APP 5'UTR act: -7; NF-kB neuron act: 1.2; Pf gametocyte: 11; FLuc inhib CS: 0

What do the screens show for `COc1ccc(C(=O)Nc2ccc(C(=O)Nc3cccnc3)cc2)cc1`?
Pf gametocyte: -6

What do the screens show for `Cc1cc(N/N=C/c2cccc(Br)c2)nc2ccccc12`?
FLuc act counter: 0.7; STAT1 act: 107; APP 5'UTR act: 50; NF-kB neuron act: 4.2*; FLuc inhib CS: 35

What do the screens show for `Cc1ccc(N2C(=O)c3ccc(N)cc3C2=O)cc1C`?
FLuc act counter: 0.8; STAT1 act: 141*; APP 5'UTR act: 34; NF-kB neuron act: 3.7*; FLuc inhib CS: 19

What do the screens show for `CCCc1c(C)c2ccc(OCC(C)=O)cc2oc1=O`?
FLuc act counter: 1; STAT1 act: 131*; APP 5'UTR act: 40; NF-kB neuron act: 2; Pf gametocyte: -16; FLuc inhib CS: 4

Results for Cc1sc(NC(=O)C2CCCCC2C(=O)O)c(C(N)=O)c1-c1ccc(C(C)(C)C)cc1 (centres undefined) ?
FLuc act counter: 1.1; STAT1 act: 99; APP 5'UTR act: 31; NF-kB neuron act: 1.3; Pf gametocyte: 8; FLuc inhib CS: -8

Results for O=C(NC(=S)Nc1ccc2c(c1)OCCO2)c1ccc(F)cc1Cl ?
FLuc act counter: 1; STAT1 act: 131*; APP 5'UTR act: 13; NF-kB neuron act: 2; Pf gametocyte: 3; FLuc inhib CS: 4

Results for O=C(NCCc1ccccc1)Nc1ccc(Cl)cc1 ?
FLuc act counter: 1.1; STAT1 act: 147*; NF-kB neuron act: 2.8; Pf gametocyte: -5; FLuc inhib CS: -5

What do the screens show for `Cc1ccc(N2C(=O)c3ccccc3C2=O)cc1C`?
FLuc act counter: 1; STAT1 act: 124; APP 5'UTR act: 13; NF-kB neuron act: 1.9; Pf gametocyte: -13; FLuc inhib CS: 1

What do the screens show for `COCCNC(=S)N(C)C1(c2ccccc2Cl)CCCCC1=O` (centres undefined)?
FLuc act counter: 1.1; STAT1 act: 104; APP 5'UTR act: 14; NF-kB neuron act: 1.1; Pf gametocyte: -4; FLuc inhib CS: -11

How did CCC(=O)c1ccc(OCCSc2ncccn2)cc1 do in these assays?
FLuc act counter: 0.9; STAT1 act: 124; APP 5'UTR act: 102; NF-kB neuron act: 2.9; FLuc inhib CS: 6

How did C/C(=N/OC(=O)c1cccc(Cl)c1)c1nccs1 do in these assays?
FLuc act counter: 0.5; STAT1 act: 103; APP 5'UTR act: -15; NF-kB neuron act: 1.1; Pf gametocyte: 4; FLuc inhib CS: 55*

What do the screens show for `NC(=O)c1c(NC(=S)Nc2ccccc2)sc2c1CCCC2`?
FLuc act counter: 1; STAT1 act: 132*; APP 5'UTR act: 7; NF-kB neuron act: 1.7; Pf gametocyte: -20; FLuc inhib CS: 2

Screening results deposited in PubChem by several laboratories.
